Activity calls are given as the source filed them. The rule behind the calls is not given here.
Assays:
[1] = Plasma clearance in Sprague-Dawley rat at 5 mg/kg, iv measured up to 240 mins post dose by LC-MS/MS analysis; type: ADME, organism-based
Summary of the method: (§1)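 Male Sprague-Dawley rats, 2 per group, given 5 mg/kg intravenously. Blood sampled through tail-vein cannulae at 5, 10, 20, 30, 60, 120, 180 and 240 min into EDTA tubes and spun to plasma.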

[2] = system: Mus musculus; assay: Antidiabetic activity in STZ-induced diabetic C57BL/6J mouse model assessed as reduction in retinal vascular permeability at 100 ug administered 4 times via ivt measured at 8 weeks post diabetes onset relative to control; type: functional
Summary of the method: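 Diabetes was induced with STZ in male C57BL/6J mice. Peptide was given as repeated intravitreal injections (4 × 100 μg). Retinal permeability was read as FITC-BSA extravasation 8 weeks after diabetes onset and compared with vehicle-treated diabetic mice. The anti-VEGFR2 antibody DC101 (6.2 μg/eye, single dose) served as positive control.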

[3] = system: Rattus norvegicus; assay: Antiinflammatory activity in ip dosed Sprague-Dawley rat carrageenan-induced paw edema model assessed as inhibition of edema pretreated for 15 mins followed by carrageenan challenge measured up to 6 hrs; type: functional, organism-based
Summary of the method: (§2)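 Male Sprague-Dawley rats received peptide IP (30, 10 or 3 mg/kg), or indomethacin IP at 5 mg/kg, 15 min before subplantar carrageenan. Paw volume was followed over time against a vehicle group.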

[4] = target: Prothrombin (Homo sapiens, UniProt P00734); assay: Inhibition of recombinant human alpha thrombin using fluorogenic peptide as substrate by fluorescence based assay
Summary of the method: (§3)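 Panel of human serine proteases. Substrates and assay conditions followed each supplier's recommendations. Peptides were first screened at 50 μM. Where inhibition was detectable, hydrolytic activity was measured across a range of peptide concentrations. Ki was obtained by fitting to the tight-binding inhibitor rate equation.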

[5] = Aqueous solubility of the compound in buffer; type: physicochemical
[6] = system: Rattus norvegicus; assay: Antiinflammatory activity in Sprague-Dawley rat assessed as inhibition carrageenan-induced paw edema at 30 mg/kg, ip pretreated for 15 mins followed by carrageenan challenge measured at 1 hr post carrageenan challenge; type: functional; summary of the method: as §2
[7] = system: Rattus norvegicus; assay: Antiinflammatory activity in Sprague-Dawley rat assessed as inhibition carrageenan-induced paw edema at 30 mg/kg, ip pretreated for 15 mins followed by carrageenan challenge measured at 6 hrs post carrageenan challenge; type: functional; summary of the method: as §2
[8] = target: T1, Cathepsin G (Homo sapiens, UniProt P08311); assay: Inhibition of recombinant human Cathepsin-G; summary of the method: as §3
T1 sequence (P08311 whole entry): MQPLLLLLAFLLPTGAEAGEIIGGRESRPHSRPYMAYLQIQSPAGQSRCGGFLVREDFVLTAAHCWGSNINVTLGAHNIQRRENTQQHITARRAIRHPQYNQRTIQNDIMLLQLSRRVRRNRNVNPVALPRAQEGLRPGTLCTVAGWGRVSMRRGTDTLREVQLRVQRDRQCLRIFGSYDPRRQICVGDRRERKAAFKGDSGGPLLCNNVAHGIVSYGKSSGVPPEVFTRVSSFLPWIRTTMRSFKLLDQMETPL

[9] = target: Kallikrein-6 (Homo sapiens, UniProt Q92876); assay: Inhibition of recombinant human C-terminal His-tagged KLK6 isoform 1 (1 to 244 residues) expressed in HEK293 cells using fluorogenic Boc-QARAMC peptide as substrate by fluorescence based assay
Summary of the method: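 Human serine proteases were assayed with substrates and conditions set by each supplier's recommendations. Peptides were first screened at 50 μM. Where inhibition was detected, Ki was determined from activity across peptide concentrations using a tight-binding rate equation.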

[10] = Half life in mouse plasma at 4 uM measured up to 24 hrs by LC-MS/MS analysis; type: ADME, cell-free
Summary of the method: (§4)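 Peptide from a 0.16 mM DMSO stock was added to human, rat or mouse plasma (final 4 μM) or to homogenized human vitreous (final 1 μM), with internal standard. Samples were incubated at 37 °C for up to 24 h and extracted with water/acetonitrile/methanol 1:3:3.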

[11] = Half life in human plasma at 4 uM measured up to 24 hrs by LC-MS/MS analysis; type: ADME, cell-free; summary of the method: as §4
[12] = Half life in rat plasma at 4 uM measured up to 24 hrs by LC-MS/MS analysis; type: ADME, cell-free; summary of the method: as §4
[13] = system: Rattus norvegicus; assay: Antiinflammatory activity in Sprague-Dawley rat assessed as inhibition carrageenan-induced paw edema at 30 mg/kg, ip pretreated for 15 mins followed by carrageenan challenge measured at 4 hrs post carrageenan challenge; type: functional; summary of the method: as §2
[14] = system: Plasma; assay: Anti-coagulating activity in factor 8-deficient human plasma assessed as increase in coagulation time at 10 uM by aPTT assay; type: functional
Summary of the method: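 Clotting time measured on a coagulation analyzer using actin FS, 0.025 M CaCl2, FVIII-deficient human plasma and Owren's Veronal Buffer pH 7.35, run per the manufacturer's instructions. Peptide tested from zero (vehicle) up to 10 μM. Each point is the mean ± SD of triplicates.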

[15] = Volume of distribution at steady state in Sprague-Dawley rat at 5 mg/kg, iv measured up to 240 mins post dose by LC-MS/MS analysis; type: ADME, organism-based; conditions: in vivo, read-out: Vdss; summary of the method: as §1
[16] = Half life in Sprague-Dawley rat at 5 mg/kg, iv by LC-MS/MS analysis; type: ADME, organism-based; conditions: in vivo
Summary of the method: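 Groups of 2 male Sprague-Dawley rats were dosed IV at 5 mg/kg. Serial tail-vein blood was drawn into EDTA at 5–240 min, and plasma peptide was quantified by LC-MS/MS against 16–4000 ng/mL calibration lines in rat plasma. AUC was calculated by the trapezoidal method.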

[17] = system: Rattus norvegicus; assay: Antiinflammatory activity in Sprague-Dawley rat carrageenan-induced paw edema model assessed as inhibition of paw edema AUC (0 to 2 hrs) at 10 to 30 mg/kg, ip pretreated for 15 mins followed by carrageenan challenge; type: functional, organism-based; summary of the method: as §2
[18] = Half life in human vitreous humor at 1 uM measured up to 24 hrs by LC-MS/MS analysis; type: ADME, tissue-based; summary of the method: as §4
[19] = Half life in New Zealand white rabbit eye at 2 mg/ml, administered via ivt injection by HPLC analysis; type: ADME, tissue-based, Oryctolagus cuniculus; conditions: topical or ocular
Summary of the method: (§5)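 Male New Zealand White rabbits (10 weeks old, ~2 kg) received one 50 μL intravitreal injection per eye of peptide at 2 mg/mL in 50 mM sodium phosphate, pH 7.2. Animals were sacrificed at 15 min, 1, 4, 8, 24, 48 and 96 h (3 per time point). Whole vitreous was homogenized, clarified, 0.2 μm filtered and assayed by LC-MS/MS, with a lower limit of detection of 1 ng/mL in vitreous.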

[20] = target: Plasma kallikrein (Mus musculus, UniProt P26262)
Plasma kallikrein, sequence (P26262 20-390 limits assumed): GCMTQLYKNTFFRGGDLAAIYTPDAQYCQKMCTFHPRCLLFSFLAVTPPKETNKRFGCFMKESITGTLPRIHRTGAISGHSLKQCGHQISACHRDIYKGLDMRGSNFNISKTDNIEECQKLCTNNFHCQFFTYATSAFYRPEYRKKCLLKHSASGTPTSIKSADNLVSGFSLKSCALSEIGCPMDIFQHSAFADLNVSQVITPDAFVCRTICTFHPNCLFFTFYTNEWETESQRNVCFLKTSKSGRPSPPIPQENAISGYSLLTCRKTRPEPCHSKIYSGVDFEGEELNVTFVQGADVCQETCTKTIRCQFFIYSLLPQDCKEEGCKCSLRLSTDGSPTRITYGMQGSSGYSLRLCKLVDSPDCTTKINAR
Plasma kallikrein, sequence (P26262 391-638 limits assumed): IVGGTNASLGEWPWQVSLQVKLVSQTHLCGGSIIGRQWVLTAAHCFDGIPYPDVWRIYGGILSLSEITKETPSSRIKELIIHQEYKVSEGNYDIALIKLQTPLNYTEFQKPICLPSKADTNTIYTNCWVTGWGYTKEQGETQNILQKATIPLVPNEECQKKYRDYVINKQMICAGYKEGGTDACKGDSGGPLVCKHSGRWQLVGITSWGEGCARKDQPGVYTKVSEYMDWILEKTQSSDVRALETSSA

[21] = target: (UniProt A0A8D1M4K5); assay: Inhibition of pig plasma kallikrein using fluorogenic H-Pro-Phe-Arg-AMC peptide as substrate preincubated for 15 mins followed by substrate addition measured by fluorescence-based assay; parameters: species or system Sus scrofa; conditions: read-out: Ki(app)
[22] = Drug level in New Zealand white rabbit ipsialateral eye vitreous humor at 2 mg/ml, administered via ivt injection at early time point measured up to 100 hrs by LC-MS/MS analysis; type: ADME, tissue-based, Oryctolagus cuniculus; conditions: ipsilateral eye vitreous humor, topical or ocular, read-out: Drug uptake; summary of the method: as §5
[23] = Drug level in New Zealand white rabbit ipsialateral eye vitreous humor at 2 mg/ml, administered via ivt injection at late time point measured up to 100 hrs by LC-MS/MS analysis; type: ADME, tissue-based, Oryctolagus cuniculus; conditions: ipsilateral eye vitreous humor, topical or ocular, read-out: Drug uptake; summary of the method: as §5
[24] = system: Rattus norvegicus; assay: Toxicity in rat at 125 ug administered as systemic dose; conditions: in vivo
[25] = system: Cynomolgus monkey; assay: Toxicity in cynomolgus monkey at 1.25 ug administered as systemic dose; parameters: species or system Macaca fascicularis; conditions: in vivo

SMILES | clearance [1] [mL/min/kg] | Ki [4] [µM] | Ki [8] [µM] | Ki [9] [µM] | half-life at 4 µM [10] [h] | half-life at 4 µM [11] [h] | half-life at 4 µM [12] [h] | Vd [15] [L/kg] | half-life [16] [h] | half-life at 1 µM [18] [h] | half-life [19] [h] | further results
CC(=O)N[C@H]1CSCc2cc3cc(c2)CSC[C@H](C(=O)N[C@@H](C)C(=O)N(C)CC(=O)N(C)CC(=O)N(C)CC(=O)N[C@H](CCCNC(=N)N)C(=O)N[C@H](CCCNC(=N)N)C(=O)O)NC(=O)[C@H](CC(C)C)NC(=O)[C@@H]2CCCN2C(=O)[C@H](C)NC(=O)[C@H](CC(=O)O)NC(=O)[C@H](Cc2c[nH]c4ccccc24)NC(=O)[C@@H]2CCCN2C(=O)[C@H](CSC3)NC(=O)[C@H](Cc2c[nH]c3ccccc23)NC(=O)[C@@H]2CCCN2C(=O)[C@H](CC(N)=O)NC(=O)[C@H](Cc2c[nH]c3ccccc23)NC(=O)[C@H]([C@@H](C)O)NC(=O)[C@H](CC(N)=O)NC1=O | 8.2 | > 50 | > 50 | > 50 | > 24 | > 24 | > 24 | 0.93 | 1.3 | > 24 |  | inhibition (INH) [2]: 36%; inhibition [3]: Dose-dependent effect; solubility [5]: Soluble; inhibition in vivo at 30 mg/kg [6]: 71%; inhibition in vivo at 30 mg/kg [7]: 64%; inhibition in vivo at 30 mg/kg [13]: 60%; Activity [14]: < 5%; inhibition [17]: Active
CC[C@H](C)[C@@H]1NC(=O)[C@H](CC(=O)O)NC(=O)[C@@H]2CCCN2C(=O)[C@H](Cc2ccc(O)cc2)NC(=O)[C@H](Cc2ccc(O)cc2)NC(=O)[C@H](C(C)C)NC(=O)[C@@H]2CSCc3cc(cc(c3)CSC[C@@H](C(=O)N[C@@H](C)C(=O)N(C)CC(=O)N(C)CC(=O)N(C)CC(=O)N[C@H](CCCNC(=N)N)C(=O)N[C@H](CCCNC(=N)N)C(=O)O)NC1=O)CSC[C@H](NC(C)=O)C(=O)N[C@@H](CO)C(=O)N[C@@H](Cc1ccccc1)C(=O)N1CCC1C(=O)N[C@@H](Cc1ccc(O)cc1)C(=O)N[C@@H](CCCCNC(=N)N)C(=O)N2 (stereo partly specified) |  | > 50 | > 50 | > 50 |  |  |  |  |  |  | 22 | Ki [20]: 0.045 µM; Ki [21]: 0.3 µM
CC(=O)N[C@H]1CSCc2cc3cc(c2)CSC[C@H](NC(=O)[C@H](CCCCNC(=N)N)NC(=O)[C@H](Cc2ccc(O)cc2)NC(=O)[C@@H]2CCN2C(=O)[C@H](Cc2ccccc2)NC(=O)[C@H](CO)NC1=O)C(=O)N[C@@H](C)CN[C@@H](Cc1cnc[nH]1)C(=O)N[C@@H](CCC(N)=O)C(=O)N[C@@H](CC(=O)O)C(=O)N[C@@H](CC(C)C)C(=O)N[C@H](C(=O)O)CSC3 | 6.2 |  |  |  | > 24 | > 24 | > 24 | 0.44 | 0.8 | > 24 | 39 | concentration at 100 h [22]: 45 µM; concentration at 100 h [23]: 8 µM; Activity [24]: Non-Toxic; Activity [25]: Non-Toxic

From ChEMBL document CHEMBL4033799, “Stable and Long-Lasting, Novel Bicyclic Peptide Plasma Kallikrein Inhibitors for the Treatment of Diabetic Macular Edema” (J Med Chem, 2018)
